Reference: ChEMBL document CHEMBL4665720, “Bioisosteric substitution of adamantane with bicyclic lipophilic groups improves water solubility of human soluble epoxide hydrolase inhibitors” (Bioorg Med Chem Lett, 2020)
Values after ≈ are worked out from the molar mass of the structure shown. One block for each molecule: values may come before it.

Tests used:
[1] = target: T1, Bifunctional epoxide hydrolase 2 (Homo sapiens, UniProt P34913); assay: Inhibition of human soluble epoxide hydrolase by kinetic fluorescent assay
T1 sequence (P34913 whole entry): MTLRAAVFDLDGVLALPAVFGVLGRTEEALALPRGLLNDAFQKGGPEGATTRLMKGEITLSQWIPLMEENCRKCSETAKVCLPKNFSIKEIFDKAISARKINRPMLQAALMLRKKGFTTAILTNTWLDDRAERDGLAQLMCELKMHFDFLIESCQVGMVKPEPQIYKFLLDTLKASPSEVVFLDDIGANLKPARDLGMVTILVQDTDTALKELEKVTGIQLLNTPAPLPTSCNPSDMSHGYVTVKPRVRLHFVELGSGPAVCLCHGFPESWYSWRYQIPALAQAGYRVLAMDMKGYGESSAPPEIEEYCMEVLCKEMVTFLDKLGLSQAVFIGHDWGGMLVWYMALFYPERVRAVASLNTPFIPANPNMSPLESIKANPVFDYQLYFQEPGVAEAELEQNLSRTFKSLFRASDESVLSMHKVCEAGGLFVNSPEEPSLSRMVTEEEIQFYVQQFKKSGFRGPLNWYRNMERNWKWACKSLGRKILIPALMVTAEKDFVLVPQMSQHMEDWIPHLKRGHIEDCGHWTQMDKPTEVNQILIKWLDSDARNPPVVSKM
In short: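 Human sEH enzyme, kinetic fluorescence read-out; each value is the mean of three separate experiments.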

[2] = Solubility of the compound in 0.1 M sodium phosphate buffer at pH 7.4; assay type: physicochemical
In short: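 Measured in 0.1 M sodium phosphate buffer, pH 7.4, with 1% DMSO present.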

SMILES: O=C(NCCCCCCNC(=O)NCc1ccco1)NCc1ccco1
IC50 [1]: 86.3 nM
solubility ([2]; buffer): 100 µM (≈ 36.2 µg/mL)

solubility ([2]; sodium phosphate buffer, read-out: solubility): 5 µM (≈ 2.19 µg/mL)
SMILES: O=C(Nc1ccc(OC(F)(F)F)cc1)N[C@H]1CC[C@H](Oc2ccc(C(=O)O)cc2)CC1

SMILES: O=C(NCc1ccco1)Nc1ccccc1F
IC50 [1]: 635 nM
solubility ([2]; buffer): 425 µM (≈ 99.5 µg/mL)

SMILES: O=C(NCCCCNC(=O)NC1CC2C=CC1C2)NC1CC2C=CC1C2 (stereo not given)
IC50 [1]: 21 nM

SMILES: O=C(Nc1ccc(OC(F)(F)F)cc1)NC1CC2CCC1C2 (stereo not given)
IC50 [1]: 0.4 nM

SMILES: O=C(Nc1ccccc1F)NC1CC2CCC1C2 (stereo not given)
IC50 [1]: 6.8 nM
solubility ([2]; buffer): 325 µM (≈ 80.7 µg/mL)

SMILES: O=C(NCCCCNC(=O)NC1CC2CCC1C2)NC1CC2CCC1C2 (stereo not given)
IC50 [1]: 11.8 nM
solubility ([2]; buffer): 75 µM (≈ 27.2 µg/mL)

SMILES: CC1(C)C2CCC1(C)C(NC(=O)NCCCCCCCCNC(=O)NC1CC3CCC1(C)C3(C)C)C2 (stereo not given)
IC50 [1]: 0.4 nM
solubility ([2]; buffer): 10 µM (≈ 5.03 µg/mL)

SMILES: O=C(NCCCCNC(=O)NCc1ccco1)NCc1ccco1
IC50 [1]: 1800 nM
solubility ([2]; buffer): 225 µM (≈ 75.2 µg/mL)

SMILES: O=C(NC1CC2C=CC1C2)N[C@H]1CC[C@H](Oc2ccc(C(=O)O)cc2)CC1 (stereo not given in full)
IC50 [1]: 1.5 nM
solubility ([2]; buffer): 350 µM (≈ 130 µg/mL)

SMILES: O=C(NCCCCCCCCNC(=O)NCc1ccco1)NCc1ccco1
solubility ([2]; buffer): 50 µM (≈ 19.5 µg/mL)

SMILES: O=C(NCCCCCCCCNC(=O)NC1CC2CCC1C2)NC1CC2CCC1C2 (stereo not given)
IC50 [1]: 0.4 nM

SMILES: CC1(C)C2CCC1(C)C(NC(=O)NCCCCNC(=O)NC1CC3CCC1(C)C3(C)C)C2 (stereo not given)
IC50 [1]: 2.3 nM
solubility ([2]; buffer): 10 µM (≈ 4.47 µg/mL)

SMILES: CCOC(=O)CNC(=O)NC1CC2CCC1C2 (stereo not given)
IC50 [1]: 1580 nM
solubility ([2]; buffer): > 2000 µM

SMILES: CC12CCC(NC(=O)N[C@H]3CC[C@H](Oc4ccc(C(=O)O)cc4)CC3)(OC1=O)C2(C)C (stereo not given in full)
IC50 [1]: 35.3 nM
solubility ([2]; buffer): 300 µM (≈ 129 µg/mL)

SMILES: O=C(NC1CC2C=CC1C2)NC1C2CC3CC(C2)CC1C3 (stereo not given)
IC50 [1]: 0.9 nM

SMILES: CCOC(=O)CNC(=O)NC1CC2CCC1(C)C2(C)C (stereo not given)
IC50 [1]: 2170 nM
solubility ([2]; buffer): > 2000 µM

SMILES: O=C(NCCCCCCCCCCNC(=O)NC1CC2C=CC1C2)NC1CC2C=CC1C2 (stereo not given)
IC50 [1]: 0.4 nM

SMILES: O=C(NCc1ccco1)NCC12CC3CC(CC(C3)C1)C2
IC50 [1]: 44.8 nM
solubility ([2]; buffer): 300 µM (≈ 86.5 µg/mL)

SMILES: CC1(C)C2CCC1(C)C(NC(=O)Nc1ccc(OC(F)(F)F)cc1)C2 (stereo not given)
IC50 [1]: 2.5 nM

SMILES: CC1(C)C2CCC1(C)C(NC(=O)Nc1ccccc1F)C2 (stereo not given)
IC50 [1]: 14.4 nM
solubility ([2]; buffer): 225 µM (≈ 65.3 µg/mL)

SMILES: CCCCCCCCNC(=O)NC1CC2CCC1(C)C2(C)C (stereo not given)
IC50 [1]: 6.5 nM
solubility ([2]; buffer): 125 µM (≈ 38.6 µg/mL)

SMILES: O=C(NCC12CC3CC(CC(C3)C1)C2)NC1CC2C=CC1C2 (stereo not given)
IC50 [1]: 0.7 nM

SMILES: CC1(C)[C@H]2CC[C@]1(C)C(NC(=O)Nc1ccccc1F)C2 (mixture of isomers)
IC50 [1]: 3.7 nM

SMILES: CC1(C)[C@@H]2CC[C@@]1(C)C(NC(=O)Nc1ccccc1F)C2 (mixture of isomers)
IC50 [1]: 50.6 nM
solubility ([2]; buffer): 225 µM
